ChEMBL document CHEMBL3585281, “Antibacterial Labdane Diterpenoids from Vitex vestita” (2015)

Assays:
Assay type in all cases: functional
Bacillus cereus [1] = experiment: Antibacterial activity against Bacillus cereus N258 after 18 hrs by agar dilution method; conditions: N258, 18 h
Outline: (§1)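 Agar-dilution MIC against Gram-positive strains. Compounds in DMSO, geometric dilutions giving final 100−0.75 mg/L in Mueller Hinton agar. Strains grown 18 h at 37 °C in trypticase soy broth, diluted in sterile water, spotted by Steers inoculator (about 1000 UFC/spot). Plates incubated 18 h at 37 °C; DMSO blank; ofloxacin positive control. MIC = lowest concentration with no visible growth.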

Listeria monocytogenes [2] = experiment: Antibacterial activity against Listeria monocytogenes CIP 103575 after 18 hrs by agar dilution method; conditions: CIP 103575, 18 h; outline: as §1
[3] = tested on: Staphylococcus epidermidis; experiment: Antibacterial activity against Staphylococcus epidermidis CIP 53124 after 18 hrs by agar dilution method; conditions: CIP 53124, 18 h; outline: as §1
[4] = tested on: Enterococcus casseliflavus; experiment: Antibacterial activity against Enterococcus casseliflavus N487 after 18 hrs by agar dilution method; conditions: N487, 18 h; outline: as §1
Enterococcus faecium [5] = experiment: Antibacterial activity against Enterococcus faecium N733 after 18 hrs by agar dilution method; conditions: N733, 18 h; outline: as §1
Enterococcus gallinarum [6] = experiment: Antibacterial activity against Enterococcus gallinarum N489 after 18 hrs by agar dilution method; conditions: N489, 18 h; outline: as §1
MRC5 [7] = experiment: Cytotoxicity against human MRC5 cells assessed as growth inhibition at 10^-5 M after 72 hrs by MTS assay relative to control; conditions: MRC5, 72 h, read-out: GI
Outline: (§2)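 Cells from ATCC; HCT-116 grown in RPMI 1640 and MRC5 in DMEM, each with 10% FCS and 1% glutamine, 37 °C, 5% CO2. Seeded at 2.5 × 10^3 cells/well, cultured 24 h, then exposed to compounds at 1 and 10 μM final for 72 h. MTS read-out, absorbance 490 nm; percent index from treated/control OD490 × 100, three experiments.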

Staphylococcus aureus [8] = experiment: Antibacterial activity against Staphylococcus aureus CIP 53154 after 18 hrs by agar dilution method; conditions: CIP 53154, 18 h; outline: as §1
Corynebacterium striatum = experiment: Antibacterial activity against Corynebacterium striatum N840 after 18 hrs by agar dilution method; conditions: N840, 18 h; outline: as §1
Enterococcus faecalis [9] = experiment: Antibacterial activity against Enterococcus faecalis N520 after 18 hrs by agar dilution method; conditions: N520, 18 h; outline: as §1
[10] = tested on: Staphylococcus saprophyticus; experiment: Antibacterial activity against Staphylococcus saprophyticus E260 after 18 hrs by agar dilution method; conditions: E260, 18 h; outline: as §1
HCT-116 [11] = experiment: Cytotoxicity against human HCT116 cells assessed as growth inhibition at 10^-5 M after 72 hrs by MTS assay relative to control; conditions: HCT-116, 72 h, read-out: GI; outline: as §2
[12] = tested on: Staphylococcus haemolyticus; experiment: Antibacterial activity against Staphylococcus haemolyticus CIP 8156 after 18 hrs by agar dilution method; conditions: CIP 8156, 18 h; outline: as §1
Streptococcus agalactiae = experiment: Antibacterial activity against Streptococcus agalactiae CIP 103227 after 18 hrs by agar dilution method; conditions: ATCC 13813, 18 h; outline: as §1
Enterococcus faecalis [13] = experiment: Antibacterial activity against Enterococcus faecalis CIP 104676 after 18 hrs by agar dilution method; conditions: CIP 104676, 18 h; outline: as §1
Enterococcus faecalis [14] = experiment: Antibacterial activity against Enterococcus faecalis CIP 103214 after 18 hrs by agar dilution method; conditions: CIP 103214, 18 h; outline: as §1
Listeria monocytogenes [15] = experiment: Antibacterial activity against Listeria monocytogenes N851 after 18 hrs by agar dilution method; conditions: N851, 18 h; outline: as §1
Enterococcus hirae = experiment: Antibacterial activity against Enterococcus hirae CIP 5855 after 18 hrs by agar dilution method; conditions: CIP 5855, 18 h; outline: as §1
Staphylococcus aureus [16] = experiment: Antibacterial activity against Staphylococcus aureus CIP 483 after 18 hrs by agar dilution method; conditions: CIP 483, 18 h; outline: as §1
Enterococcus faecium [17] = experiment: Antibacterial activity against Enterococcus faecium CIP 103014 after 18 hrs by agar dilution method; conditions: CIP 103014, 18 h; outline: as §1
Listeria monocytogenes [18] = experiment: Antibacterial activity against Listeria monocytogenes N836 after 18 hrs by agar dilution method; conditions: N836, 18 h; outline: as §1
Staphylococcus aureus [19] = experiment: Antibacterial activity against Staphylococcus aureus ATCC 9144 oxford after 18 hrs by agar dilution method; outline: as §1
Staphylococcus aureus [20] = experiment: Antibacterial activity against Staphylococcus aureus CIP 5710 after 18 hrs by agar dilution method; conditions: CIP 5710, 18 h; outline: as §1
Enterococcus gallinarum [21] = experiment: Antibacterial activity against Enterococcus gallinarum N492 after 18 hrs by agar dilution method; conditions: N492, 18 h; outline: as §1
Staphylococcus aureus [22] = experiment: Antibacterial activity against Staphylococcus aureus ATCC 25923 after 18 hrs by agar dilution method; conditions: ATCC 25923, 18 h; outline: as §1
[23] = tested on: Enterococcus casseliflavus; experiment: Antibacterial activity against Enterococcus casseliflavus CIP 103018 after 18 hrs by agar dilution method; conditions: CIP 103018, 18 h; outline: as §1
Enterococcus faecium [24] = experiment: Antibacterial activity against Enterococcus faecium N507 after 18 hrs by agar dilution method; conditions: N507, 18 h; outline: as §1
HCT-116 [25] = experiment: Cytotoxicity against human HCT116 cells assessed as growth inhibition at 10^-6 M after 72 hrs by MTS assay relative to control; conditions: HCT-116, 72 h, read-out: GI; outline: as §2
MRC5 [26] = experiment: Cytotoxicity against human MRC5 cells assessed as growth inhibition at 10^-6 M after 72 hrs by MTS assay relative to control; conditions: MRC5, 72 h, read-out: GI; outline: as §2
Enterococcus gallinarum [27] = experiment: Antibacterial activity against Enterococcus gallinarum CIP 105985 after 18 hrs by agar dilution method; conditions: CIP 105985, 18 h; outline: as §1
Enterococcus durans = experiment: Antibacterial activity against Enterococcus durans CIP 104999 after 18 hrs by agar dilution method; conditions: CIP 104999, 18 h; outline: as §1
Enterococcus faecium [28] = experiment: Antibacterial activity against Enterococcus faecium N823 after 18 hrs by agar dilution method; conditions: N823, 18 h; outline: as §1
Bacillus cereus [29] = experiment: Antibacterial activity against Bacillus cereus N349 after 18 hrs by agar dilution method; conditions: N349, 18 h; outline: as §1
[30] = tested on: Staphylococcus intermedius; experiment: Antibacterial activity against Staphylococcus intermedius N987 after 18 hrs by agar dilution method; conditions: N987, 18 h; outline: as §1
Mammaliicoccus sciuri = experiment: Antibacterial activity against Staphylococcus sciuri N993 after 18 hrs by agar dilution method; conditions: N993, 18 h; outline: as §1
Bacillus spizizenii = experiment: Antibacterial activity against Bacillus subtilis ATCC 6633 after 18 hrs by agar dilution method; conditions: ATCC 6633, 18 h; outline: as §1
Enterococcus faecalis [31] = experiment: Antibacterial activity against Enterococcus faecalis N518 after 18 hrs by agar dilution method; conditions: N518, 18 h; outline: as §1
Bacillus cereus [32] = experiment: Antibacterial activity against Bacillus cereus N190 after 18 hrs by agar dilution method; conditions: N190, 18 h; outline: as §1
Enterococcus faecium [33] = experiment: Antibacterial activity against Enterococcus faecium N490 after 18 hrs by agar dilution method; conditions: N490, 18 h; outline: as §1
Enterococcus faecium [34] = experiment: Antibacterial activity against Enterococcus faecium CIP 107387 after 18 hrs by agar dilution method; conditions: CIP 107387, 18 h; outline: as §1
Staphylococcus aureus [35] = experiment: Antibacterial activity against Staphylococcus aureus CIP 7625 after 18 hrs by agar dilution method; conditions: CIP 7625, 18 h; outline: as §1
Staphylococcus aureus [36] = experiment: Antibacterial activity against Staphylococcus aureus CIP 53156 after 18 hrs by agar dilution method; conditions: CIP 53156, 18 h; outline: as §1
Listeria monocytogenes [37] = experiment: Antibacterial activity against Listeria monocytogenes N783 after 18 hrs by agar dilution method; conditions: N783, 18 h; outline: as §1
Staphylococcus aureus [38] = experiment: Antibacterial activity against Staphylococcus aureus CRBIP 2121 after 18 hrs by agar dilution method; conditions: CRBIP 2121, 18 h; outline: as §1
Listeria innocua = experiment: Antibacterial activity against Listeria innocua E044 after 18 hrs by agar dilution method; conditions: E044, 18 h; outline: as §1
Bacillus cereus [39] = experiment: Antibacterial activity against Bacillus cereus CIP 6624 after 18 hrs by agar dilution method; conditions: CIP 6624, 18 h; outline: as §1
Enterococcus faecalis [40] = experiment: Antibacterial activity against Enterococcus faecalis N491 after 18 hrs by agar dilution method; conditions: N491, 18 h; outline: as §1
[41] = tested on: Staphylococcus saprophyticus; experiment: Antibacterial activity against Staphylococcus saprophyticus CIP 76125 after 18 hrs by agar dilution method; conditions: CIP 76125, 18 h; outline: as §1
[42] = tested on: Staphylococcus lugdunensis; experiment: Antibacterial activity against Staphylococcus lugdunensis ATCC 43809 after 18 hrs by agar dilution method; conditions: ATCC 43809, 18 h; outline: as §1
Enterococcus avium = experiment: Antibacterial activity against Enterococcus avium CIP 104053 after 18 hrs by agar dilution method; conditions: CIP 104053, 18 h; outline: as §1

C=C1CC[C@H]2C(C)(C)CCC[C@]2(C)[C@H]1C[C@H](O)C1=CC(=O)OC1O (some centres undefined)
67%: inhibition of growth at 10 µM (MRC5 [7])
19%: inhibition of growth at 1 µM (MRC5 [26])
48 µM: MIC [3] | MIC (Staphylococcus aureus [8]) | MIC [10] | MIC (Staphylococcus aureus [16]) | MIC (Staphylococcus aureus [19]) | MIC (Staphylococcus aureus [20]) | MIC (Staphylococcus aureus [22]) | MIC (Enterococcus durans) | MIC (Staphylococcus aureus [35]) | MIC (Staphylococcus aureus [36]) | MIC (Staphylococcus aureus [38]) | MIC [41] | MIC [42]
96 µM: MIC (Listeria monocytogenes [2]) | MIC (Enterococcus gallinarum [6]) | MIC (Corynebacterium striatum) | MIC (Enterococcus faecalis [9]) | MIC (Enterococcus faecalis [13]) | MIC (Listeria monocytogenes [15]) | MIC (Listeria monocytogenes [18]) | MIC (Enterococcus gallinarum [21]) | MIC (Mammaliicoccus sciuri) | MIC (Listeria monocytogenes [37]) | MIC (Enterococcus faecalis [40]) | MIC (Enterococcus avium)
90%: inhibition of growth at 10 µM (HCT-116 [11])
24 µM: MIC (Bacillus cereus [1]) | MIC [12] | MIC (Streptococcus agalactiae) | MIC (Bacillus cereus [29]) | MIC [30] | MIC (Bacillus cereus [32]) | MIC (Bacillus cereus [39])
12 µM: MIC (Bacillus spizizenii)
> 96 µM: MIC [4] | MIC (Enterococcus faecium [5]) | MIC (Enterococcus faecalis [14]) | MIC (Enterococcus hirae) | MIC (Enterococcus faecium [17]) | MIC [23] | MIC (Enterococcus faecium [24]) | MIC (Enterococcus gallinarum [27]) | MIC (Enterococcus faecium [28]) | MIC (Enterococcus faecalis [31]) | MIC (Enterococcus faecium [33]) | MIC (Enterococcus faecium [34]) | MIC (Listeria innocua)
1%: inhibition of growth at 1 µM (HCT-116 [25])

C=C1C[C@@H](O)[C@H]2C(C)(C)CCC[C@]2(C)[C@H]1C[C@H](O)C1=CC(=O)OC1O (some centres undefined)
66%: inhibition of growth at 10 µM (HCT-116 [11])
0%: inhibition of growth at 10 µM (MRC5 [7]) | inhibition of growth at 1 µM (HCT-116 [25]) | inhibition of growth at 1 µM (MRC5 [26])
